Source: ChEMBL document CHEMBL3091313, “Amino acids derived benzoxazepines: design, synthesis and antitumor activity” (Bioorg Med Chem Lett, 2013)
Calls of active or inactive are those of the source. The rule behind the calls is not given here.

Legend:
MDA-MB-231 [1] = test: Cell cycle arrest in human MDA-MB-231 cells assessed as apoptosis at 3 uM after 24 hrs using propidium iodide staining by flow cytometry (reference value: 0.10 %); format: functional
MDA-MB-231 [2] = test: Cell cycle arrest in human MDA-MB-231 cells assessed as accumulation at S phase at 1 uM after 24 hrs using propidium iodide staining by flow cytometry (reference value: 28.59 %); format: functional
MDA-MB-231 [3] = test: Cell cycle arrest in human MDA-MB-231 cells assessed as accumulation at G2 phase at 1 uM after 24 hrs using propidium iodide staining by flow cytometry (reference value: 18.75 %); format: functional
MDA-MB-231 [4] = test: Cell cycle arrest in human MDA-MB-231 cells assessed as accumulation at G1 phase at 1 uM after 24 hrs using propidium iodide staining by flow cytometry (reference value: 52.67 %); format: functional
MCF7 [5] = test: Induction of apoptosis in human MCF7 cells assessed as DNA fragmentation after 24 hrs by ELISA; format: functional, cell-based
Outline: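 MCF-7 cells were treated with compound, with 4-OHT alongside. DNA fragmentation was quantified after 24 h and expressed relative to a positive control set at 100%. Data are mean ± SEM of three independent experiments.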

MCF7 [6] = test: Induction of apoptosis in human MCF7 cells assessed as late apoptotic cells at 1 uM after 24 hrs using annexin V/PI staining by flow cytometry (reference value: 6.46 %); format: functional
Outline: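 MCF-7 cells were exposed to vehicle or the indicated compound concentrations for 24 h. Phosphatidylserine exposure was then measured by flow cytometry after staining with FITC-labelled Annexin V and propidium iodide. Apoptotic cell fractions were read from dot plots relative to vehicle.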

MDA-MB-231 [7] = test: Antiproliferative activity against human MDA-MB-231 cells after 72 hrs by MTT assay; format: functional, cell-based; conditions: MDA-MB-231, 72 h
Outline: (§1)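 MCF-7 (ER+ve) and MDA-MB-231 (ER-ve) breast cancer cells were exposed to compound or vehicle. Viability was read by MTT and expressed as % cell death versus vehicle, with 4-hydroxytamoxifen as positive control. IC50 came from three independent experiments, each in triplicate.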

MCF7 [8] = test: Antiproliferative activity against human MCF7 cells after 48 hrs by MTT assay; format: functional, cell-based; conditions: MCF7, 48 h; outline: as §1
[9] = Cytotoxicity against rat primary calvarial osteoblasts after 24 hrs by MTT assay; format: cell-based; conditions: calvarial osteoblast
Outline: (§2)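 Vero, HEK-293 and primary rat calvarial osteoblasts were given vehicle or a range of concentrations for 24 h. Cell death was expressed as % relative to vehicle.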

MCF7 [10] = test: Cytotoxicity against human MCF7 cells assessed as reduction in membrane integrity at IC50 by LDH release assay; format: functional, cell-based
Outline: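 Membrane integrity was assessed in MCF-7 cells exposed to a range of compound concentrations, by measuring LDH released into the culture medium.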

Vero = test: Cytotoxicity against african green monkey Vero cells after 24 hrs by MTT assay; format: cell-based; conditions: chlorocebus sabaeus; outline: as §2
MDA-MB-231 [11] = test: Antiproliferative activity against human MDA-MB-231 cells after 24 hrs by MTT assay; format: functional, cell-based; conditions: MDA-MB-231, 24 h; outline: as §1
Mus musculus = test: Toxicity in human MCF7 cells xenografted athymic nude mouse assessed as change in body weight at 16 mg/kg/day, po for 21 days measured up to 21 days relative to vehicle-treated control; format: organism-based; set-up: route oral; conditions: in vivo, 504 h
MCF7 [12] = test: Induction of apoptosis in human MCF7 cells assessed as reduction in cell viability at 5 uM after 24 hrs by MTT assay in presence of LEHD-FMK; format: functional, cell-based
MCF7 [13] = test: Induction of apoptosis in human MCF7 cells assessed as caspase-9 cleavage at 5 uM after 6 hrs by immunoblotting method; format: functional, cell-based
MCF7 [14] = test: Induction of apoptosis in human MCF7 cells assessed as caspase-8 cleavage at 5 uM after 6 hrs by immunoblotting method; format: functional, cell-based
MCF7 [15] = test: Induction of apoptosis in human MCF7 cells assessed as caspase-3 cleavage at 5 uM after 3 hrs by immunoblotting method; format: functional, cell-based
MCF7 [16] = test: Cell cycle arrest in human MCF7 cells assessed as decrease in cyclin D1 mRNA level at 1 to 5 uM after 12 hrs by QRT-PCR method; format: functional, cell-based
MCF7 [17] = test: Cell cycle arrest in human MCF7 cells assessed as increase in p21 mRNA level at 1 to 5 uM after 12 hrs by QRT-PCR method; format: functional, cell-based
MCF7 [18] = test: Cell cycle arrest in human MCF7 cells assessed as accumulation at G1 phase at 3 uM after 24 hrs using propidium iodide staining by flow cytometry (reference value: 67.73 %); format: functional
MCF7 [19] = test: Cell cycle arrest in human MCF7 cells assessed as accumulation at S phase at 1 uM after 24 hrs using propidium iodide staining by flow cytometry (reference value: 24.81 %); format: functional
MCF7 [20] = test: Cell cycle arrest in human MCF7 cells assessed as accumulation at G2 phase at 1 uM after 24 hrs using propidium iodide staining by flow cytometry (reference value: 7.46 %); format: functional
MCF7 [21] = test: Cell cycle arrest in human MCF7 cells assessed as apoptosis at 1 uM after 24 hrs using propidium iodide staining by flow cytometry (reference value: 0.06 %); format: functional
MDA-MB-231 [22] = test: Cell cycle arrest in human MDA-MB-231 cells assessed as accumulation at G2 phase at 5 uM after 24 hrs using propidium iodide staining by flow cytometry (reference value: 18.75 %); format: functional
MDA-MB-231 [23] = test: Cell cycle arrest in human MDA-MB-231 cells assessed as accumulation at S phase at 3 uM after 24 hrs using propidium iodide staining by flow cytometry (reference value: 28.59 %); format: functional
MDA-MB-231 [24] = test: Cell cycle arrest in human MDA-MB-231 cells assessed as accumulation at G2 phase at 3 uM after 24 hrs using propidium iodide staining by flow cytometry (reference value: 18.75 %); format: functional

Cc1ccc(S(=O)(=O)N2Cc3ccccc3OC[C@@H]2Cc2ccc(OCCN3CCCCCC3)cc2)cc1.Cl
Activity (MDA-MB-231 [1]): 3.61% | Activity (MDA-MB-231 [2]): 24.81% | Activity (MDA-MB-231 [3]): 7.46% | Activity (MDA-MB-231 [4]): 67.73% | Activity (MCF7 [5]): Dose-dependent effect | Activity (MCF7 [6]): 20.15% | IC50 (MDA-MB-231 [7]): 4.6 µM | IC50 (MCF7 [8]): 3.55 µM | Activity [9]: Non-toxic | Activity (MCF7 [10]): inactive | Activity (Vero): Non-toxic | IC50 (MDA-MB-231 [11]): 7.2 µM | Activity (Mus musculus): Non-toxic | Activity (MCF7 [12]): inactive | Activity (MCF7 [13]): Active | Activity (MCF7 [14]): Active | Activity (MCF7 [15]): Active | Activity (MCF7 [16]): Active | Activity (MCF7 [17]): Active | Activity (MCF7 [18]): 86.96% | Activity (MCF7 [19]): 18.93% | Activity (MCF7 [20]): 6.97% | Activity (MCF7 [21]): 2.59% | Activity (MDA-MB-231 [22]): 6.48% | Activity (MDA-MB-231 [23]): 18.64% | Activity (MDA-MB-231 [24]): 8.08%
